Publication PMC2774482 (Basic & Clinical Pharmacology & Toxicology, 2009)
Where a name gives a salt, the structure may show the parent alone.

What was measured:
Caco-2 cell monolayers [1] = assay: Bidirectional transepithelial transport across Caco-2 cell monolayers; format: in vitro ADME, human; conditions: for increase of the efflux (B–A): physiological pH 7.4/7.4
pKa / ionisation = format: physicochemical; conditions: at both pH 6.8 and 7.4
Caco-2 cell monolayers [2] = assay: Paracellular transport of [^3H]-mannitol across Caco-2 monolayers; format: in vitro ADME, human; conditions: apical to basolateral (A-B), over 3 hr
How it was run: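 Caco-2 TC7 cells (passages 40–55) seeded at 65,000 cells/cm2 on 0.4 µm polycarbonate Transwell inserts and used 20–21 days post-seeding. [3H]-mannitol (0.5 µCi/ml) serves as the paracellular marker for tight-junction integrity. Apical-to-basolateral permeability is followed over 3 hr, with basolateral samples taken at several times and counted by liquid scintillation.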

[3] = Bidirectional transepithelial transport across Caco-2 cell monolayers; format: in vitro ADME, human; conditions: human, rhodamine 123 5 µM, pH 6.8/7.4, control (no inhibitor)
P-gp = assay: as above; format: in vitro ADME, human; conditions: human, Caco-2, pH 6.8, with cyclosporine A 10 µM, rhodamine 123 5 µM, pH 6.8/7.4, + cyclosporine A 10 µM
[4] = 1 µM, pH 6.8/7.4, + 10 µM Cyclosporine A
[5] = 1 µM, pH 7.4/7.4, + 4 µM GF120918
[6] = 1 µM, pH 7.4/7.4, + 10 µM Cyclosporine A
[7] = 1 µM, pH 7.4/7.4, no inhibitor, control of GF120918 experiment (Table 2)
[8] = 10 µM, pH 6.8/7.4, + 10 µM Cyclosporine A
[9] = 10 µM, pH 6.8/7.4, no inhibitor
[10] = 10 µM, pH 7.4/7.4, + 10 µM Cyclosporine A
[11] = 10 µM, pH 7.4/7.4, no inhibitor
[12] = 50 µM, pH 6.8/7.4, + 10 µM Cyclosporine A
[13] = 50 µM, pH 6.8/7.4, no inhibitor
[14] = 50 µM, pH 7.4/7.4, + 10 µM Cyclosporine A
[15] = 50 µM, pH 7.4/7.4, no inhibitor
[16] = 100 µM, pH 6.8/7.4, + 10 µM Cyclosporine A
[17] = 100 µM, pH 6.8/7.4, no inhibitor
[18] = 100 µM, pH 7.4/7.4, + 10 µM Cyclosporine A
[19] = 100 µM, pH 7.4/7.4, no inhibitor
[20] = in the presence of cyclosporine A

In the case of COc1cccc(C2(O)CCCCC2CN(C)C)c1 (single isomer, unassigned; (+)) [(+)-TMD, (+)-tramadol], the “Papp (A – B)” value (Caco-2 cell monolayers [1]; [4]) is reported as 15.6 ± 1.2 (cm/sec.) (10^−6), the “Papp (B – A)” value (Caco-2 cell monolayers [1]; [4]) is reported as 34.0 ± 0.7 (cm/sec.) (10^−6) and the “Papp (A – B)” value (Caco-2 cell monolayers [1]; 1 µM, pH 6.8/7.4, no inhibitor) is reported as 14.1 ± 0.8 (cm/sec.) (10^−6). For the same compound, the “Papp (B – A)” value (Caco-2 cell monolayers [1]; 1 µM, pH 6.8/7.4, no inhibitor) was 31.1 ± 0.8 (cm/sec.) (10^−6), the “Papp (A – B)” value (Caco-2 cell monolayers [1]; [5]) was 45.8 ± 3.7 (cm/sec.) (10^−6) and the “Papp (B – A)” value (Caco-2 cell monolayers [1]; [5]) was 60.6 ± 2.1 (cm/sec.) (10^−6). The “Papp (A – B)” value (Caco-2 cell monolayers [1]; [6]) was 26.2 ± 3.4 (cm/sec.) (10^−6), the “Papp (B – A)” value (Caco-2 cell monolayers [1]; [6]) was 34.6 ± 0.8 (cm/sec.) (10^−6) and the “Papp (A – B)” value (Caco-2 cell monolayers [1]; 1 µM, pH 7.4/7.4, no inhibitor) was 28.1 ± 0.5 (cm/sec.) (10^−6). The “Papp (B – A)” value (Caco-2 cell monolayers [1]; 1 µM, pH 7.4/7.4, no inhibitor) was 31.5 ± 1.3 (cm/sec.) (10^−6), the “Papp (A – B)” value (Caco-2 cell monolayers [1]; [7]) was 42.6 ± 6.2 (cm/sec.) (10^−6) and the “Papp (B – A)” value (Caco-2 cell monolayers [1]; [7]) was 52.3 ± 2.9 (cm/sec.) (10^−6). The “Papp (A – B)” value (Caco-2 cell monolayers [1]; [8]) was 9.6 ± 1.1 (cm/sec.) (10^−6), the “Papp (B – A)” value (Caco-2 cell monolayers [1]; [8]) was 28.8 ± 0.6 (cm/sec.) (10^−6) and the “Papp (A – B)” value (Caco-2 cell monolayers [1]; [9]) was 11.0 ± 0.7 (cm/sec.) (10^−6). For the same compound, the “Papp (B – A)” value (Caco-2 cell monolayers [1]; [9]) was 26.9 ± 0.5 (cm/sec.) (10^−6), the “Papp (A – B)” value (Caco-2 cell monolayers [1]; [10]) was 30.2 ± 2.1 (cm/sec.) (10^−6) and the “Papp (B – A)” value (Caco-2 cell monolayers [1]; [10]) was 39.4 ± 0.8 (cm/sec.) (10^−6). The “Papp (A – B)” value (Caco-2 cell monolayers [1]; [11]) was 33.5 ± 1.4 (cm/sec.) (10^−6), the “Papp (B – A)” value (Caco-2 cell monolayers [1]; [11]) was 38.8 ± 1.6 (cm/sec.) (10^−6) and the “Papp (A – B)” value (Caco-2 cell monolayers [1]; [12]) was 9.3 ± 0.6 (cm/sec.) (10^−6). For the same compound, the “Papp (B – A)” value (Caco-2 cell monolayers [1]; [12]) was 31.2 ± 0.7 (cm/sec.) (10^−6), the “Papp (A – B)” value (Caco-2 cell monolayers [1]; [13]) was 10.3 ± 0.5 (cm/sec.) (10^−6) and the “Papp (B – A)” value (Caco-2 cell monolayers [1]; [13]) was 25.6 ± 2.3 (cm/sec.) (10^−6). For the same compound, the “Papp (A – B)” value (Caco-2 cell monolayers [1]; [14]) was 49.9 ± 2.5 (cm/sec.) (10^−6), the “Papp (B – A)” value (Caco-2 cell monolayers [1]; [14]) was 69.6 ± 0.7 (cm/sec.) (10^−6) and the “Papp (A – B)” value (Caco-2 cell monolayers [1]; [15]) was 52.5 ± 1.1 (cm/sec.) (10^−6). For the same compound, the “Papp (B – A)” value (Caco-2 cell monolayers [1]; [15]) was 65.3 ± 1.0 (cm/sec.) (10^−6), the “Papp (A – B)” value (Caco-2 cell monolayers [1]; [16]) was 21.7 ± 1.9 (cm/sec.) (10^−6) and the “Papp (B – A)” value (Caco-2 cell monolayers [1]; [16]) was 61.7 ± 2.0 (cm/sec.) (10^−6). The “Papp (A – B)” value (Caco-2 cell monolayers [1]; [17]) was 22.6 ± 1.9 (cm/sec.) (10^−6), the “Papp (B – A)” value (Caco-2 cell monolayers [1]; [17]) was 60.9 ± 1.3 (cm/sec.) (10^−6) and the “Papp (A – B)” value (Caco-2 cell monolayers [1]; [18]) was 39.1 ± 1.5 (cm/sec.) (10^−6). The “Papp (B – A)” value (Caco-2 cell monolayers [1]; [18]) was 68.2 ± 0.9 (cm/sec.) (10^−6), the “Papp (A – B)” value (Caco-2 cell monolayers [1]; [19]) was 41.7 ± 3.6 (cm/sec.) (10^−6) and the “Papp (B – A)” value (Caco-2 cell monolayers [1]; [19]) was 66.9 ± 0.4 (cm/sec.) (10^−6). The “increase of the efflux (B–A)” value (Caco-2 cell monolayers [1]; GF120918, 1 µM) was 17% and the “increase of the efflux (B–A)” value (Caco-2 cell monolayers [1]; [20]) was “up to 10%”.
For COc1cccc(C2(O)CCCCC2CN(C)C)c1 (single isomer, unassigned; (-)) [(−)-TMD, (−)-tramadol], the “Papp (A – B)” value (Caco-2 cell monolayers [1]; [4]) was 18.7 ± 1.1 (cm/sec.) (10^−6), the “Papp (B – A)” value (Caco-2 cell monolayers [1]; [4]) was 36.0 ± 0.3 (cm/sec.) (10^−6) and the “Papp (A – B)” value (Caco-2 cell monolayers [1]; 1 µM, pH 6.8/7.4, no inhibitor) was 16.7 ± 0.5 (cm/sec.) (10^−6). For the same compound, the “Papp (B – A)” value (Caco-2 cell monolayers [1]; 1 µM, pH 6.8/7.4, no inhibitor) was 32.2 ± 0.5 (cm/sec.) (10^−6), the “Papp (A – B)” value (Caco-2 cell monolayers [1]; [5]) was 44.8 ± 4.0 (cm/sec.) (10^−6) and the “Papp (B – A)” value (Caco-2 cell monolayers [1]; [5]) was 61.3 ± 2.8 (cm/sec.) (10^−6). The “Papp (A – B)” value (Caco-2 cell monolayers [1]; [6]) was 29.2 ± 1.1 (cm/sec.) (10^−6), the “Papp (B – A)” value (Caco-2 cell monolayers [1]; [6]) was 34.2 ± 0.8 (cm/sec.) (10^−6) and the “Papp (A – B)” value (Caco-2 cell monolayers [1]; 1 µM, pH 7.4/7.4, no inhibitor) was 31.0 ± 1.9 (cm/sec.) (10^−6). The “Papp (B – A)” value (Caco-2 cell monolayers [1]; 1 µM, pH 7.4/7.4, no inhibitor) was 30.8 ± 1.8 (cm/sec.) (10^−6), the “Papp (A – B)” value (Caco-2 cell monolayers [1]; [7]) was 43.8 ± 5.8 (cm/sec.) (10^−6) and the “Papp (B – A)” value (Caco-2 cell monolayers [1]; [7]) was 51.1 ± 1.9 (cm/sec.) (10^−6). For the same compound, the “Papp (A – B)” value (Caco-2 cell monolayers [1]; [8]) was 10.2 ± 1.0 (cm/sec.) (10^−6), the “Papp (B – A)” value (Caco-2 cell monolayers [1]; [8]) was 28.9 ± 0.5 (cm/sec.) (10^−6) and the “Papp (A – B)” value (Caco-2 cell monolayers [1]; [9]) was 11.0 ± 0.5 (cm/sec.) (10^−6). For the same compound, the “Papp (B – A)” value (Caco-2 cell monolayers [1]; [9]) was 26.9 ± 0.5 (cm/sec.) (10^−6), the “Papp (A – B)” value (Caco-2 cell monolayers [1]; [10]) was 29.9 ± 1.5 (cm/sec.) (10^−6) and the “Papp (B – A)” value (Caco-2 cell monolayers [1]; [10]) was 39.0 ± 0.6 (cm/sec.) (10^−6). For the same compound, the “Papp (A – B)” value (Caco-2 cell monolayers [1]; [11]) was 33.5 ± 2.2 (cm/sec.) (10^−6), the “Papp (B – A)” value (Caco-2 cell monolayers [1]; [11]) was 37.2 ± 0.4 (cm/sec.) (10^−6) and the “Papp (A – B)” value (Caco-2 cell monolayers [1]; [12]) was 9.4 ± 0.6 (cm/sec.) (10^−6). For the same compound, the “Papp (B – A)” value (Caco-2 cell monolayers [1]; [12]) was 31.2 ± 0.8 (cm/sec.) (10^−6), the “Papp (A – B)” value (Caco-2 cell monolayers [1]; [13]) was 10.3 ± 0.5 (cm/sec.) (10^−6) and the “Papp (B – A)” value (Caco-2 cell monolayers [1]; [13]) was 25.4 ± 2.3 (cm/sec.) (10^−6). For the same compound, the “Papp (A – B)” value (Caco-2 cell monolayers [1]; [14]) was 50.9 ± 1.7 (cm/sec.) (10^−6), the “Papp (B – A)” value (Caco-2 cell monolayers [1]; [14]) was 68.9 ± 0.4 (cm/sec.) (10^−6) and the “Papp (A – B)” value (Caco-2 cell monolayers [1]; [15]) was 52.9 ± 1.0 (cm/sec.) (10^−6). For the same compound, the “Papp (B – A)” value (Caco-2 cell monolayers [1]; [15]) was 63.4 ± 3.8 (cm/sec.) (10^−6), the “Papp (A – B)” value (Caco-2 cell monolayers [1]; [16]) was 21.7 ± 2.0 (cm/sec.) (10^−6) and the “Papp (B – A)” value (Caco-2 cell monolayers [1]; [16]) was 62.5 ± 2.0 (cm/sec.) (10^−6). The “Papp (A – B)” value (Caco-2 cell monolayers [1]; [17]) was 22.4 ± 1.8 (cm/sec.) (10^−6), the “Papp (B – A)” value (Caco-2 cell monolayers [1]; [17]) was 61.3 ± 1.0 (cm/sec.) (10^−6) and the “Papp (A – B)” value (Caco-2 cell monolayers [1]; [18]) was 37.3 ± 1.0 (cm/sec.) (10^−6). For the same compound, the “Papp (B – A)” value (Caco-2 cell monolayers [1]; [18]) was 67.7 ± 1.5 (cm/sec.) (10^−6), the “Papp (A – B)” value (Caco-2 cell monolayers [1]; [19]) was 41.1 ± 2.9 (cm/sec.) (10^−6) and the “Papp (B – A)” value (Caco-2 cell monolayers [1]; [19]) was 64.3 ± 3.4 (cm/sec.) (10^−6). The “increase of the efflux (B–A)” value (Caco-2 cell monolayers [1]; GF120918, 1 µM) was 17% and the “increase of the efflux (B–A)” value (Caco-2 cell monolayers [1]; [20]) was “up to 10%”.
With COc1cccc(C2(O)CCCCC2CN(C)C)c1 (centres unmarked) [TMD, Tramadol hydrochloride] the “ionised (protonated) form” value (pKa / ionisation) was 100%.
Work on OC[C@@H](O)[C@@H](O)[C@H](O)[C@H](O)CO [[^3H]-mannitol] yielded a transport rate (Caco-2 cell monolayers [2]) of under 1 % per hr.
For COC(=O)c1ccccc1-c1c2ccc(=N)cc-2oc2cc(N)ccc12 [rhodamine 123], the Papp A→B at 3 h, 5 µM ([3]; Caco-2, pH 6.8, Papp(A–B)) was 48 ± 2 nm/s, the Papp B→A at 3 hr, 5 µM ([3]; Caco-2, pH 6.8, Papp(B–A)) was 64 ± 7 nm/s and the “decrease of secretory transport” value (Caco-2 cell monolayers [1]; in the presence of the P-gp inhibitor cyclosporine A) was 80%. It also gave a Papp A→B at 3 h, 5 µM (P-gp; Papp(A–B)) of 78 ± 3 nm/s and a Papp B→A at 3 hr, 5 µM (P-gp; Papp(B–A)) of 12 ± 3 nm/s.
